# FAK blocker – FAK (human) kinase inhibition; actives 0.84% (n = 97,000); inhibition, %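 (tested at 7 µM)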; biochemical FAK kinase activity assay; AID 727; in the data active means inhibition above about 19%;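 further: 0% = DMSO and 100% = reference compound high control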
# Cav32 inh – human Cav3.2 channel inhibition, primary screen | O95180 | Cav3.2-expressing cells, Fluo-4 calcium fluorescence FDSS; active compounds read low | B-score at 10 µM | actives 4% (n = 100,000) | AID 449739;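 active means single-dose well whose peak fluorescence ratio is a statistical outlier from its plate by either plate-standardised score or position-corrected B-score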
# PLK1 inh – inhibitors of human PLK1 kinase | actives 0.53% (n = 97,000) | P53350 | inhibition, % at 10 µM | recombinant PLK1 kinase, TR-FRET peptide phosphorylation | AID 619;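 active means inhibition of 50% or more in the single-concentration screen; inactive means inhibition below 50%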;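 further: 0% = DMSO max control and 100% = H-89 dihydrochloride min control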
# PTK2B oligo ant – Pyk2 (human) oligomerization antagonism. z-score (the deposit names both 25 µM and 10 µM). actives 0.83% (n = 99,000). AID 1347419. Q293 cells, Pyk2 FERM NanoBiT luminescence; active compounds read low. Q14289;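 active means Z-score of -3 or lower, scaled per plate to the spread of control and sample wells; inactive means z-score above -3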;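 further: negative z-score means lost luminescence so less FERM oligomerization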
# Rev-RRE block – HIV Rev-RRE protein-RNA interaction inhibition; P05866; Rev peptide-RRE RNA binding, FRET; inhibition, % at 8 µM; actives 0.79% (n = 97,000);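 active means inhibition above the screen-wide mean plus 3 SD, cut at about 35% in these data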;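 further: 0% = median DMSO wells and 100% = median Neomycin B control wells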
#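 Probe or stimulus: fluorescein-Rev peptide as binding partner; assay system: Cy5-tagged RRE RNA duplex with fluorescein-tagged Rev peptide; timing: 5 min compound–RNA preincubation, then 15 min with peptide, 25 °C; medium: HEPES pH 7.5 buffer with KCl, MgCl2, NaCl and EDTA; signal: fluorescein-to-Cy5 FRET, 480 nm excitation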
# PLK1 PBD inh – inhibitors of human Plk1 polo box domain binding. actives 0.13% (n = 97,000). Plk1 PBD phosphopeptide binding, fluorescence polarization. P53350. inhibition, %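 (tested at about 20 µM)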. AID 693; in the data active means inhibition above about 34%, passing the limit was not always enough
# Numbers without * were called inactive; / = not tested or not shown; [ ] = remark or other dose. In the library only some 5.8% were active in any assay of this set; here they are far more common.
SMILES,FAK blocker,Cav32 inh,PLK1 inh,PTK2B oligo ant,Rev-RRE block,PLK1 PBD inh
Cc1cccc(-c2nc(CN3CCCC(C(=O)NC4CCCCC4)C3)c(C)o2)c1 (stereo unspecified),3,-5.1*,7,0.7,1,-6
O=P(OC1CCCCC1)(OC1CCCCC1)C(O)c1c(Cl)cccc1Cl (stereo unspecified),8,-4.6,-10,-1,1,-4
Cc1cccnc1NC(=O)COc1ccc2oc3c(c2c1)CCCC3,0,-5.6*,-8,1.1,18,-3
O=C(OCc1nnc(-c2ccc(Cl)cc2)o1)c1ccncc1,-1,-0.49,14,0.36,12,20
COc1ccc(-n2c(Cc3cccn3C)nnc2SCC(=O)NCc2ccc(F)cc2)cc1,/,-7.1*,/,/,/,/
CCOC(=O)NC(=O)CSc1nc(C)cc(C(F)(F)F)c1C#N,4,-0.27,-6,1.6,42*,-1
O=C(CSc1nnc(Cn2c(=O)sc3ccccc32)n1-c1ccccc1)Nc1nccs1,/,-0.89,/,/,/,/
CC(C)C[C@H](NC(=O)OC(C)(C)C)C(=O)N1CCC(C(=O)N[C@@H](Cc2ccccc2)C(=O)O)CC1,1,/,-6,-0.2,-6,0
COc1ccc(C(=O)c2sc(Nc3ccccc3)c(C(=O)Nc3ccc(OC)c(OC)c3)c2N)cc1,0,-1.5,-10,-0.69,-8,12
CCCn1c(N2CCN(CC(=O)c3c(C)n(C)c4ccccc34)CC2)nc2c1c(=O)[nH]c(=O)n2C,6,3.1*,-2,1.1,-5,0
CC(NS(=O)(=O)c1ccccc1)C(=O)Nc1nccs1 (stereo unspecified),4,-0.081,3,1,10,3
Cn1c(=O)oc2cc(S(=O)(=O)Nc3ccc4c(c3)OCCO4)ccc21,-4,0.65,-26,1.6,38*,-10
NC1=NC(=O)/C(=C\c2cccs2)S1,4,0.93,-2,-0.03,6,-19
O=S(=O)(c1ccccc1)c1nc(Nc2ccccc2N2CCOCC2)sc1Cl,-4,-5.3*,-3,-0.64,14,5
N#C/C(=C(/O)C(Cl)c1ccccc1)c1nc2ccccc2s1 (stereo unspecified),-10,-5.3*,-200,-1.6,16,-12
O=C(Cn1nc(Cc2cccnc2)c2ccccc2c1=O)N1CCN(c2ccccn2)CC1,2,-3.3*,11,/,4,-25
CCOC(=O)C1=C(C)NC(=S)N(C(C)=O)C1c1ccc(Cl)cc1 (stereo unspecified),0,-5.5*,-6,-1,0,6
CC(C)(C)NCC(O)COc1c(F)cc(Br)cc1F (stereo unspecified),-1,0.16,-9,-0.52,0,11
CC(=O)N(CCP(=O)(c1ccccc1)c1ccccc1)Cc1ccco1,0,0.48,5,-0.07,-2,22
Cc1cc(Oc2ccccc2)nc(SCC(=O)Nc2ccc(Cl)cc2Cl)n1,2,-5.8*,-9,-0.88,1,-6
CCN(CC)S(=O)(=O)c1ccc(NC(=O)CCC2CCCCC2)cc1,1,-4.4*,-18,-0.83,7,-24
COC(=O)c1ccc(-n2cncn2)c(F)c1,-8,0.61,-2,-0.13,7,-33
COCCn1c(SCc2cccnc2)nnc1-c1ccco1,-2,0.29,-5,-0.34,7,4
O=C(CSc1nccn1-c1ccc(Cl)cc1)NCc1ccc2c(c1)OCO2,0,/,-7,/,3,4
CCc1ccc(NC(=O)CCc2nc3cccnc3n2Cc2ccc(OC)cc2)cc1,3,-6.9*,-4,-1.1,2,12
SMILES,FAK blocker,Cav32 inh,PLK1 inh,PTK2B oligo ant,Rev-RRE block,PLK1 PBD inh
CCOC(=O)c1c(NC(=O)CN2CCN(c3ccc(Cl)cc3)CC2)sc(C)c1C,-1,-0.52,-8,1.1,7,15
CS(=O)(=O)c1ccc2nc(NC(=O)CCC(=O)c3cccs3)sc2c1,6,0.53,-2,1.6,15,-5
O=C(NCCC1=CCCCC1)c1ccc(Cl)c(S(=O)(=O)Nc2ccccc2)c1,15,-2.3,-5,-2,13,19
CCOC(=O)C1(C)/C(=N/Nc2ccccc2Cl)C(=O)C(=O)N1c1ccccc1 (stereo unspecified),-3,-4.9*,-6,-1.6,2,7
O=C(NCCO)C(F)(F)C(F)(F)C(F)(F)OC(F)(C(=O)NCCO)C(F)(F)F (stereo unspecified),-1,2.3,-13,0.75,3,13
O=C(CSc1nnc(-c2ccccc2Cl)o1)N1CCCCC1,/,-4.2*,/,/,/,/
Cc1cc(C(C#N)c2ccccc2)n2ncnc2n1 (stereo unspecified),2,-0.039,53*,-0.02,-1,-6
N#Cc1c(Cl)nc(SCc2ccccc2)nc1-c1ccccc1,-12,-3.1,-5,/,8,-3
CN(C)S(=O)(=O)c1ccc(N2CCCC2)c(C(=O)NC(c2ccccc2)c2ccccc2)c1,-2,-4.3*,-4,0.01,0,12
COC(=O)c1cc2sccc2n1CC(=O)N1CCCc2ccccc21,-5,-2.7,1,0.66,0,-6
Cc1ccc(C)c(S(=O)(=O)NCc2ccc(C(=O)N3CCN(C)CC3)cc2)c1,-2,0.6,-15,-0.11,7,-6
CCc1cc2c(=O)n(Cc3ccco3)c(SCC(=O)N3CCCc4ccccc43)nc2s1,8,-5.3*,-3,-0.24,7,-1
CCc1nnc(NC(=O)CSc2nnc(CSc3nc(C)cc(C)n3)n2CC)s1,-5,/,-2,/,-2,17
COC(=O)C1CN(S(=O)(=O)c2ccc(C)cc2)CCN1S(=O)(=O)c1ccc(C)cc1 (stereo unspecified),0,-0.36,-1,-3.7*,5,-6
Cc1ccc(-c2nc(CS(=O)(=O)CC(=O)NC3CCCCC3C)c(C)o2)cc1 (stereo unspecified),5,/,54*,/,0,-21
COCCN1C=C(C(=O)OC)C(c2cc(Br)c(OC)c(OC)c2)C(C(=O)OC)=C1,-1,-0.34,-2,-3.4*,2,9
COC(=O)C1=C(N)Oc2cc(C)n(Cc3ccccc3)c(=O)c2C1c1ccccc1 (stereo unspecified),11,-2.6,-4,-3*,1,17
Cc1ccc(CCNC(=O)CS(=O)Cc2nc(-c3cccc(C)c3)oc2C)cc1 (stereo unspecified),3,-5.2*,62*,/,6,-12
N#CC1=C(N)C(C#N)(C#N)C(c2cccnc2)C2CN(C(=O)OCc3ccccc3)CC=C12 (stereo unspecified),-1,1.7,-2,-0.64,16,2
Cc1ccc(NC(=O)CN2CCC(C(=O)c3ccc(F)cc3)CC2)cc1,-1,-5.2*,-5,1.1,14,-9
CCc1ccc(-c2nc(CN3CCC(C(=O)NCc4ccccc4OC)CC3)c(C)o2)cc1,-1,-8.6*,-10,-0.29,6,2
N#Cc1nc(COc2ccc(F)cc2)oc1N1CCC(Cc2ccccc2)CC1,-1,/,-10,0.23,12,-20
